Consider seven compounds from ChEMBL document CHEMBL1125209, “Boc-CCK-4 derivatives containing side-chain ureas as potent and selective CCK-a receptor agonists” (J Med Chem, 1991).

*1 amine or outer side, *2 acyl side, *3 side chain or, on linkers, in order; H or OH if unused. Where a SMILES comes first, the peptide text is derived from it. Side-chain parts run from the residue outwards. The star is where a group is joined. 3Abz = Nc1cccc(C(=O)O)c1; X4 = CC(=O)c1cccc(N*)c1; X8 = Clc1ccc(N*)c(Cl)c1; Boc = CC(C)(C)OC(=O)*; X1 = Clc1cccc(Cl)c1N*; X7 = Clc1cccc(N*)c1Cl; CO = O=C([*:1])[*:2]; NHPh = c1ccc(N*)cc1

In assay [1] the target is T1, Cholecystokinin receptor type A (Cavia porcellus, UniProt Q63931).
T1 sequence (Q63931 whole entry): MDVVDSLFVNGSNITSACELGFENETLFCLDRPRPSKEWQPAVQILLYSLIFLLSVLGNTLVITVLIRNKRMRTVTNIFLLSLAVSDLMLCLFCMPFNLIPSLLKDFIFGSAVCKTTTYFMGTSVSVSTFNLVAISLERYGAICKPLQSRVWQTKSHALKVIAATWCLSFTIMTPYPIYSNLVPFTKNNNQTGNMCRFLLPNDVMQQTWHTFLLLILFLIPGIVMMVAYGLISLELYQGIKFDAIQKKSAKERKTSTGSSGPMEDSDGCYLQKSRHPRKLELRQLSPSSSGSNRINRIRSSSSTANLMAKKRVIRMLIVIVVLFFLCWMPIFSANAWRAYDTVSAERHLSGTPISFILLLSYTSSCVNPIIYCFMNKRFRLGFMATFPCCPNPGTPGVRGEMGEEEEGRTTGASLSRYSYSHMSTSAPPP
The experiment in a line: Binding affinity towards cholecystokinin type A receptor in guinea pig pancreas by using [125I]BH-CCK-8 as radioligand. It counts as tissue-based. Summed up: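 Radioligand displacement of [125I]Bolton-Hunter CCK-8, guinea pig pancreas (CCK-A) or cortex (CCK-B) membranes. […] Each determination was run in duplicate with <5% sample variability. Means ±SE are given where there were three or more determinations.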

Assay [2] is described as follows: Selectivity ratio of IC50 measured in guinea pig cortex to that of IC50 for guinea pig pancreas. Conditions: Cavia porcellus.
The species entered for assay [3] is Cavia porcellus. The experiment in a line: Percentage response in phosphoinositide hydrolysis relative to maximal response elicited by CCK-8 in guinea pig pancreatic acini. The assay is classed as functional. Summed up:
(§1)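 Guinea pig pancreatic acini, phosphoinositide hydrolysis. […] Efficacy is expressed as % of the maximal response elicited by CCK-8. Each determination was run in duplicate with <5% sample variability. Means ±SE are given for three or more determinations.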

Assay [4] is filed under the species Cavia porcellus. The experiment in a line: The compound was tested for effective concentration for amylase release in guinea pig pancreatic Acini. The assay is classed as functional. Summed up:
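Amylase release from guinea pig pancreatic acini. […] Each determination was run in duplicate with <5% sample variability. Means ±SE are given where there were three or more determinations.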

The species entered for assay [5] is Cavia porcellus. Description: Effective concentration for hydrolysis of phosphoinositide in guinea pig pancreatic Acini. It counts as functional. A digest of the protocol: as §1
Assay [6] deals with T1, Cholecystokinin receptor type A. Description: Binding affinity for Cholecystokinin type A receptor in guinea pig pancreas by using [125I]BH-CCK-8 as radioligand.
Assay [7] concerns the target Gastrin/cholecystokinin type B receptor (Cavia porcellus). The experiment in a line: Binding affinity towards cholecystokinin type B receptor in guinea pig cortex by using [125I]BH-CCK-8 as radioligand.

As for `CC(C)(C)OC(=O)N[C@@H](Cc1c[nH]c2ccccc12)C(=O)N[C@@H](CCCCNC(=O)Nc1ccc(Cl)cc1Cl)C(=O)N[C@@H](CC(=O)O)C(=O)N[C@@H](Cc1ccccc1)C(N)=O` (Boc-WK([CO-X8])DF-NH2), the IC50 in assay [1] came out at 8.5 nM.
Regarding `CC(C)(C)OC(=O)N[C@@H](Cc1c[nH]c2ccccc12)C(=O)N[C@@H](CCCCNC(=O)Nc1cccc(Cl)c1Cl)C(=O)N[C@@H](CC(=O)O)C(=O)N[C@@H](Cc1ccccc1)C(N)=O` (Boc-WK([CO-X7])DF-NH2), the Selectivity in assay [2] came out at 670. Also, the IC50 in assay [1] was 4.5 nM.
With `CC(=O)c1cccc(NC(=O)NCCCC[C@H](NC(=O)[C@H](Cc2c[nH]c3ccccc23)NC(=O)OC(C)(C)C)C(=O)N[C@@H](CC(=O)O)C(=O)N[C@@H](Cc2ccccc2)C(N)=O)c1` (Boc-WK([CO-X4])DF-NH2), the Max response in the assay filed under Cavia porcellus [3] is listed as 95%. The IC50 in assay [1] is 19 nM. The EC50 in the assay filed under Cavia porcellus [4] stood at 5.2 nM.
With `CC(C)(C)OC(=O)N[C@@H](Cc1c[nH]c2ccccc12)C(=O)N[C@@H](CCCCNC(=O)Nc1c(Cl)cccc1Cl)C(=O)N[C@@H](CC(=O)O)C(=O)N[C@@H](Cc1ccccc1)C(N)=O` (Boc-WK([CO-X1])DF-NH2), in assay [2], the Selectivity came out at 44. Also, the figures for the EC50 in the assay filed under Cavia porcellus [5] and in the assay listed under Cavia porcellus [4] were 310 nM and 44 nM, respectively. Moreover, in the assay filed under Cavia porcellus [3], the Max response was 66%. In addition, in assay [6], the IC50 was found to be 160 nM.
Compound `Cc1ccccc1/N=C(/S)NCCCC[C@H](NC(=O)[C@H](Cc1c[nH]c2ccccc12)NC(=O)OC(C)(C)C)C(=O)N[C@@H](CC(=O)O)C(=O)N[C@@H](Cc1ccccc1)C(N)=O` showed an IC50 in assay [1] of 220 nM.
With `CC(C)(C)OC(=O)N[C@@H](Cc1c[nH]c2ccccc12)C(=O)N[C@@H](CCCCNC(=O)Nc1ccccc1)C(=O)N[C@@H](CC(=O)O)C(=O)N[C@@H](Cc1ccccc1)C(N)=O` (Boc-WK([CO-NHPh])DF-NH2), the Selectivity in assay [2] was found to be 42. Moreover, a half-maximal effect in the assay filed under Cavia porcellus [5] (EC50) was put at 53 nM. The Max response in the assay listed under Cavia porcellus [3] amounted to 96%. In addition, the IC50 in assay [7] was found to be 1100 nM.
Regarding `COC(=O)c1cccc(NC(=O)NCCCC[C@H](NC(=O)[C@H](Cc2c[nH]c3ccccc23)NC(=O)OC(C)(C)C)C(=O)N[C@@H](CC(=O)O)C(=O)N[C@@H](Cc2ccccc2)C(N)=O)c1` (Boc-WK([CO-3Abz-OMe])DF-NH2), the Selectivity in assay [2] amounted to 54. This compound also registered a Max response in the assay listed under Cavia porcellus [3] of 88%. Also, the IC50 in assay [1] was 26 nM. Besides, the EC50 in the assay listed under Cavia porcellus [4] was 2.7 nM.
